We go through 87 compounds from PubChem BioAssay AID489030 (Sanford-Burnham Center for Chemical Genomics, 2010).

Among all 330,000 compounds or so, about 2,400 (0.73%) were called active. The calls were made as follows: active = inhibition of at least 40% at 20 µM; inactive = the rest. Only a selection was taken, and actives are over-represented in it overall.

The target in the assay is Apoptotic protease-activating factor 1 (Homo sapiens) (UniProt O14727). Briefly: inhibitors of human Apaf-1 apoptosome, primary screen, biochemical, DEVD-Rh110 fluorescence, uHTS (AID 489030).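 Also: plate controls were DMSO wells for no effect and DEVD-CHO caspase inhibitor wells for full effect.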 To be noted: reconstituted apoptosome caspase-3 activity, at 20 µM, stronger effect = higher value. In a few lines: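 System – cell-free apoptosome with Apaf-1, procaspase-3 and caspase-9 · Buffer or medium – pH 7.5 Hepes buffer with CHAPS, BSA, DTT · Also added – cytochrome c with DEVD-Rh110 · Times – 30 min compound preincubation, 50 min activation, room temperature · Technique – Rh110 fluorescence intensity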
Sequence of Apoptotic protease-activating factor 1 (Homo sapiens) (O14727 whole entry, looked up): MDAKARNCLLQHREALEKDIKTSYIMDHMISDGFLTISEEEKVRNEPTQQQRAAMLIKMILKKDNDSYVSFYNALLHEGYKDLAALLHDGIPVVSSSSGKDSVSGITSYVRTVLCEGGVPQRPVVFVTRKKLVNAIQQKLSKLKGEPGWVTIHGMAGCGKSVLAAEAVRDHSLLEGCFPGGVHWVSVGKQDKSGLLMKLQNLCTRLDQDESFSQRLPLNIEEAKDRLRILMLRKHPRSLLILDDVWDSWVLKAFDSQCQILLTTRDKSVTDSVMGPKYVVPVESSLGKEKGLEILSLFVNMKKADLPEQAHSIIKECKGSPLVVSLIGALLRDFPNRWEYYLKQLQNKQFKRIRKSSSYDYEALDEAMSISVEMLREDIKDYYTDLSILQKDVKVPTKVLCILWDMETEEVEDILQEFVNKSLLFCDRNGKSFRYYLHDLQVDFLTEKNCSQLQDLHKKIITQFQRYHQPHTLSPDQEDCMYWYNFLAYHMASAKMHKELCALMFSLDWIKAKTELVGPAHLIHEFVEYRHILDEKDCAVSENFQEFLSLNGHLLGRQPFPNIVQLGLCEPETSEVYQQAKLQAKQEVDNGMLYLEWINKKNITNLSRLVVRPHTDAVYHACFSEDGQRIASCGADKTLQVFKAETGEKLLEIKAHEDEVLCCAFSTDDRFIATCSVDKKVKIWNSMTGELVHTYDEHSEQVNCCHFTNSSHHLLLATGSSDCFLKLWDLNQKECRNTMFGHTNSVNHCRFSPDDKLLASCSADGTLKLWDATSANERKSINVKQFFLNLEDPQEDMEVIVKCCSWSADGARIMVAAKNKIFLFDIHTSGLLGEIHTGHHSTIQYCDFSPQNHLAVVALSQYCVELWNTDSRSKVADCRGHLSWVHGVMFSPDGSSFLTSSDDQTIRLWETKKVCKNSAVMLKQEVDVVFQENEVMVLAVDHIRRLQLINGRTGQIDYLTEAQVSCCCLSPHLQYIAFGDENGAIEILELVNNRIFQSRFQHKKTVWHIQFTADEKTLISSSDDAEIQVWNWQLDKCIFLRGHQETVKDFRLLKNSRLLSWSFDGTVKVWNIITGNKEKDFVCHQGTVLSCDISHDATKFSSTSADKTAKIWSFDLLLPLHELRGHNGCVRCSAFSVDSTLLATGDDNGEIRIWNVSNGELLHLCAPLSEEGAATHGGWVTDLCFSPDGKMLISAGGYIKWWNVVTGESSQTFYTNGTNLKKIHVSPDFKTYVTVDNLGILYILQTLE
For `Cc1ccc(S(=O)(=O)c2c(N)n(C)c3nc4ccccc4nc23)cc1`, the inhibition was -405% (inactive). To `Cc1ccc(S(=O)(=O)N2CCN(C(=O)c3ccccc3-c3nc4ccccc4s3)CC2)c(C)c1` belongs 40.3% (active); to `Cc1ccc(NC(=O)CN(C)C(=O)Cn2nnc(-c3ccccc3)n2)cc1`, 8.51% (inactive); to `COc1cccc(NC(=O)CSc2nccn(-c3ccc4c(c3)OCCO4)c2=O)c1`, 5.15% (inactive).

For the compound `COCCNC(=O)c1snc2ccc(Cl)cc12`, the inhibition is -26% (inactive). `Cc1ccc(C(=O)N/N=C/c2cccc3ccccc23)cn1`: the inhibition was -7.7% (inactive). Turning to `CC(=O)c1c(C)[nH]c(C(=O)COC(=O)CCOc2ccc(C)cc2)c1C`, the inhibition is 9.54% (inactive). On to `COc1ccc(/C=N/Nc2cc(N3CCOCC3)nc(C)n2)c(OC)c1`, for which the inhibition was 0.02% (inactive). On to `COc1ccc2nc(N3CCN(C(=O)c4ccc([N+](=O)[O-])o4)CC3)sc2c1`, for which the inhibition is 4.35% (inactive).

As for `O=C(Nc1cccc(-c2cccc(Cl)c2)c1)C1CCN(C2CCC2)CC1`, the inhibition is 25.3% (inactive). Consider `O=C(NCc1ccccn1)c1ccc2nc(-c3ccco3)c(-c3ccco3)nc2c1`, for which the inhibition was 60.6% (active).

On to `CCCNC(=O)Nc1ccccc1C(=O)Nc1ccc(OC)cc1`, for which the inhibition is 11.1% (inactive). With `CCN(CC)CCCSc1nc2ccccc2s1`, the inhibition was -0.516% (inactive). For `CN(C)S(=O)(=O)c1ccc2oc(SCC(=O)Nc3ccccc3F)nc2c1`, the inhibition was 61.1% (active). With `Cn1cncc1C#Cc1c(-c2ccsc2)sc2ccccc12`, the inhibition was 33.5% (inactive). To `Cn1c(=O)n(C)c2cc(NS(=O)(=O)c3ccc(F)cc3)ccc21` belongs 1.91% (inactive). Turning to `C#CCOCCOCCOCCNc1nc(N2CCN(C(=O)[C@H](CCC(=O)O)n3cc(C(N)CO)nn3)CC2)nc(N2CCN(C(=O)[C@H](CCCCN)n3cc(C(N)[C@H](C)CC)nn3)CC2)n1` (some centres not stated), the inhibition was 20.3% (inactive). Take `COC(=O)c1nn(-c2cccc(Cl)c2)ccc1=O`: the inhibition is -6.21% (inactive).

`Cc1ccc(C(=O)N/N=C\c2cc(Br)c(Br)o2)cn1`: the inhibition is 75.4% (active). As for `CCOc1ccc(N(CC(=O)NCCc2ccc(OC)cc2)S(C)(=O)=O)cc1`, the inhibition was 5.5% (inactive).

Consider `Cc1ccc(C(C)C)c(OCc2nnc(SCC(=O)Nc3nccs3)n2C)c1`, for which the inhibition is 11.4% (inactive).

In the case of `Cc1ccc(-c2nc(-c3cccnc3)sc2CC(=O)Nc2ccc(C)c(Cl)c2)cc1`, the inhibition is 19% (inactive). On to `CC(=O)n1c(C=Nc2ccccc2)c(O)c2ccccc21`, for which the inhibition is 5.41% (inactive).

As to `Cc1cc(C)c(NC(=S)N2CCCC2C(=O)O)c(C)c1` (configuration not stated), the inhibition is -0.801% (inactive). To `COc1ccc(S(=O)(=O)NCCCc2ccccc2)cc1` belongs -8.3% (inactive); to `CCOc1cc(-c2nc3cc(C)ccn3c2NCC2CCCO2)ccc1O` (configuration not stated), 9.28% (inactive); to `COc1ccc(NS(=O)(=O)c2cccc3nsnc23)cc1Cl`, -0.325% (inactive). With `O=C1COc2ccc(S(=O)(=O)Nc3ccc(OC(F)(F)F)cc3)cc2N1` the figure was 11.8% (inactive); with `COc1ccc(Cl)cc1N(CC(=O)N/N=C/c1ccc(OCC(N)=O)cc1)S(C)(=O)=O`, 9.06% (inactive); with `Cc1ccc(C)c(Cn2cnc3c(oc4ccccc43)c2=O)c1`, -9.64% (inactive). Regarding `O=C1NC(c2ccc(-c3ccccc3[N+](=O)[O-])o2)C(C(=O)c2ccc(Cl)cc2)C(O)(C(F)(F)F)N1` (configuration not stated), the inhibition is 36.8% (inactive). To `O=c1c2ccccc2[nH]c(=S)n1CCN1CCC(=C(c2ccc(F)cc2)c2ccc(F)cc2)CC1` belongs 15.1% (inactive). Turning to `CCOC(=O)c1sc(C)c2c1NC(C)(c1cccc3ccccc13)NC2=O` (configuration not stated), the inhibition was 28% (inactive). Consider `COc1ccc(S(=O)(=O)N(C)C[C@@H]2Oc3ccc(NS(=O)(=O)c4cn(C)cn4)cc3C(=O)N([C@@H](C)CO)C[C@@H]2C)cc1`, for which the inhibition was 5.38% (inactive). For `CC(C)c1ccc2oc(=O)cc(CN3CCN(Cc4ccccc4)CC3)c2c1`, the inhibition is 19.2% (inactive). `COc1cc(OC)cc(C(=O)OCC(=O)Nc2sccc2C(N)=O)c1`: the inhibition was -0.564% (inactive). With `Cc1ccc(-n2[nH]c(C)c(/C=N/NC(=O)c3cccc([N+](=O)[O-])c3)c2=O)cc1C`, the inhibition is 25.4% (inactive).

For `O=C(CS(=O)(=O)c1cn(Cc2cccc(F)c2)c2ccccc12)N1CCCCC1`, the inhibition is 18.4% (inactive). To `OCCN1CCOCCOCCN(CCO)CCN(CCO)CC1` belongs -5.95% (inactive). To `COC(=O)CCCCCN1C(=O)NC(c2ccc(-c3ccccc3)cc2)C(C(=O)OCc2ccccc2)=C1C` (configuration not stated) belongs 19.3% (inactive). With `COc1ccc(-c2nc(N)sc2C2(O)C(=O)Nc3c(Br)cc(F)cc32)cc1OC` (configuration not stated), the inhibition was 3.73% (inactive). On to `O=C(O)c1ccc(NC(=O)c2ccc(COc3ccc(Cl)cc3)o2)cc1`, for which the inhibition was 3.81% (inactive). `Oc1cc(O)c2c(c1)OC(c1ccc(O)c(O)c1)C(O)C2` (configuration not stated): the inhibition is -2.63% (inactive). `O=C(CCNS(=O)(=O)c1ccccc1)NCCSc1ccc(Br)cc1`: the inhibition is 58.6% (active). In the case of `CCOc1ccc(N=C2NC(=O)S/C2=C\c2ccc(O)cc2)cc1`, the inhibition was -72% (inactive). Regarding `COc1ccc(CNC(=O)c2ccc(NS(=O)(=O)c3ccc4[nH]c(=O)[nH]c4c3)cc2)cc1OC`, the inhibition is 8.25% (inactive). Regarding `CCC(=O)NCc1cc(-c2nn(C)c(=O)c3ccccc23)ccc1OC`, the inhibition is -10.9% (inactive). With `CCNC(=O)COC(=O)CCNC(=O)c1cccc(C)c1`, the inhibition is -4.69% (inactive). Regarding `CC(C)(C)NC(=O)CN(C(=O)c1csnn1)c1ccccc1-c1ccccc1`, the inhibition was -0.459% (inactive). As to `CCOC(=O)C1CCCN(C(=O)c2cccc(S(=O)(=O)N3CCOCC3)c2)C1` (configuration not stated), the inhibition was -8.74% (inactive). Take `CN(C(=O)CN1C(=O)CCSc2ccc(S(=O)(=O)N3CCCC3)cc21)c1ccccc1`: the inhibition was -2.73% (inactive). To `CCCc1c(C)nc2c(Br)cccc2c1Cl` belongs -2.72% (inactive); to `CCOc1ccc(CNC(=O)C2CCCN(c3nnc(C)c4c(C)n(-c5ccccc5)nc34)C2)cc1` (configuration not stated), 23.8% (inactive).

Take `O=C(Cn1nc(CNc2ccc(Cl)cc2)[n+]2c1CCCCC2)c1ccc(Cl)cc1`: the inhibition is 15.2% (inactive). As for `CN(C)/C(CN1CCCCC1)=C1\N=C(c2ccccc2)OC1=O`, the inhibition is -0.998% (inactive).

For the compound `COc1ccc(C(=O)NNc2cc(C)nc(NNC(=O)c3ccc(OC)cc3)n2)cc1`, the inhibition was 8.09% (inactive). Turning to `O=C(CCC(=O)c1ccccc1)NCc1cccc(C(F)(F)F)c1`, the inhibition is 6.79% (inactive). `COCCNC(=O)Nc1ccc2nc(-c3ccco3)c(-c3ccco3)nc2c1`: the inhibition is 64.8% (active).

For `CCc1ccc(CNC(=O)C2CCN(c3nnc(C)c4c(C)n(-c5ccc(C)cc5)nc34)CC2)cc1`, the inhibition is 42.3% (active). For `C=CCOc1c(Br)cc(/C=N\n2nnnc2N)cc1OC`, the inhibition was 2.56% (inactive). With `CN1CCN(c2ccccc2NC(=O)COc2ccc(C3CCCCC3)cc2)CC1` the figure was 43.6% (active). With `C=CCNC(=O)c1ccccc1SCc1c(C)noc1C` the figure was -5.84% (inactive). Consider `C#CCOCCOCCOCCNc1nc(N2CCN(C(=O)CCCCCCCCCCNC(=O)[C@H](CCCCN)n3cc(C)nn3)CC2)nc(N2CCN(C(=O)CCCCCCCCCCNC(=O)[C@H](CO)n3cc(CCCSC)nn3)CC2)n1`, for which the inhibition is 59.7% (active).

With `Cc1ccsc1/C=N/NC(=O)Cc1cc(=O)[nH][nH]1`, the inhibition is 58.3% (active). For the compound `Cc1cccc(C)c1NC(=O)CNC(=O)Cc1ccc(Br)cc1`, the inhibition is -1.64% (inactive). Regarding `CN(Cc1ccccc1)C(=O)c1ccc(NC2=NC3CS(=O)(=O)CC3S2)cc1` (configuration not stated), the inhibition is -0.97% (inactive). Regarding `CCC(=O)Nc1ccc(Nc2nc(Cl)nc(Nc3ccc(NC(=O)CC)cc3)n2)cc1`, the inhibition was -8.45% (inactive). `CC(C)CNC(=O)/C=C/C(=O)O`: the inhibition is -2.85% (inactive).

Regarding `COc1ccc(-c2nc3cc(C)ccn3c2NC2CCCCC2)cc1SC1CCCCC1`, the inhibition is 48.4% (active). With `COc1ccc(-c2sc3ccccc3c2-c2ccc(OCCN3CCOCC3)cc2)cc1`, the inhibition is 15.7% (inactive). As for `O=[N+]([O-])c1ccc(N(CCO)Cc2ccccc2)c([N+](=O)[O-])c1`, the inhibition was 5.52% (inactive). For `c1ccc2c(CCN3CCNC[C@H]3Cc3cccc4ccccc34)cccc2c1`, the inhibition is 67% (active).

Regarding `COc1ccc(C(CNC(=O)c2ccc(S(=O)(=O)Nc3ccccc3F)cc2)N(C)C)cc1` (configuration not stated), the inhibition is 56.5% (active). With `Cc1ccc(/C=C(\C#N)C(=O)Nc2cccc3ncccc23)o1`, the inhibition was -6.14% (inactive). With `CN(CC(=O)Nc1ccc(F)cc1)C(=O)c1ccc(-c2ccc(Cl)cc2)o1`, the inhibition was 22% (inactive).

On to `O=C1CSc2ccc(C(=O)NCc3ccccn3)cc2N1`, for which the inhibition is -4.15% (inactive). To `N#Cc1c(N2CCCCC2)nc(N)c2c(N)nc(SCC(=O)O)cc12` belongs 96% (active); to `O=C1CN(C(=O)COC(=O)/C=C/c2ccc(F)cc2)c2ccccc2N1`, 5.3% (inactive). As to `CCN(CC)CCOc1ccc2c(c1)C(=NNC(=O)c1ccccn1)c1cc(OCCN(CC)CC)ccc1-2`, the inhibition is 52.5% (active). With `CCC(C)Sc1nc2c(c(=O)[nH]c(=O)n2C)n1CC(O)COc1cccc2ccccc12` (configuration not stated) the figure was 22.5% (inactive). Turning to `CCOC(=O)C1CCN(C(=O)c2cccc(S(=O)(=O)N(CC)c3ccccc3)c2)CC1`, the inhibition was 45.2% (active).

As for `CCCCc1nnc(NC(=O)CSc2nc(N)cc(=O)[nH]2)s1`, the inhibition is 20.3% (inactive). Take `COCCNC(=O)c1ccccc1-c1nc(-c2ccccc2Cl)no1`: the inhibition was 6.12% (inactive). As to `CCC(=O)Nc1c(S(=O)(=O)c2ccccc2)c2nc3ccccc3nc2n1Cc1ccccc1`, the inhibition is 49.2% (active). With `Clc1ccc(C2=CSC3=Nc4cccc5cccc(c45)N23)cc1`, the inhibition is 90% (active). For `OCCNc1nc(Nc2ccc(Cl)c(Cl)c2)nc2ccccc12`, the inhibition was 24.2% (inactive). In the case of `O=C(Nc1ccc(N2CCOCC2)cc1)c1ccc(-c2ccccc2[N+](=O)[O-])o1`, the inhibition is 2.89% (inactive).

In general, inhibition refers to the drop in the measured response relative to a control, in per cent.
